This note sets out measurements from ChEMBL document CHEMBL1153208, “Identification of a new class of small molecule C5a receptor antagonists” (Bioorg Med Chem Lett, 2010).

In experiment [1] the target is T1, C5a anaphylatoxin chemotactic receptor 1 (Homo sapiens, UniProt P21730).
T1 sequence (P21730 whole entry): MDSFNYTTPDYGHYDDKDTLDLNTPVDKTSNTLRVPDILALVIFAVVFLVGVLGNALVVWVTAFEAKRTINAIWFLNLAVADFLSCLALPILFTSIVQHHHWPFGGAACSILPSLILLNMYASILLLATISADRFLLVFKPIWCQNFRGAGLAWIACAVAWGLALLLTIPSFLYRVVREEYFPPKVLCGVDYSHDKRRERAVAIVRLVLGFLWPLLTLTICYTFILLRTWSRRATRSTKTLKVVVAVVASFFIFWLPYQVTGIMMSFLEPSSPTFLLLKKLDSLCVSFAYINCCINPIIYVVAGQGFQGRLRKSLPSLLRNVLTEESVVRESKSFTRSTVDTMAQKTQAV
Description: Agonist activity at human C5a receptor expressed in CHO cells co-expressed with Galpha16 assessed as effect on anaphylatoxin C5a-induced intracellular calcium accumulation after 10 mins by FLIPR assay. Type of experiment: functional, cell-based. For orientation: Calcium assays in cells follow changes in intracellular calcium, usually with a dye or a luminescent sensor.

The target in experiment [2] is T1, C5a anaphylatoxin chemotactic receptor 1. Description: Antagonist activity at human C5a receptor expressed in CHO cells co-expressed with Galpha16 assessed as inhibition of anaphylatoxin C5a-induced intracellular calcium accumulation after 10 mins by FLIPR assay. In kind it is functional, cell-based.
The target is the same in experiment [3]. Description: Displacement of [125I]human anaphylatoxin C5a from human C5a receptor expressed in CHO cells co-expressed with Galpha16 after 1 hr. In kind it is cell-based. A digest of the protocol:
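Intact CHO-Gα16-C5aR cells plated at 50,000/well in growth medium with 10% FBS the day before. Medium replaced by HBSS + 20 mM HEPES + 0.1% BSA. Compound added for 10 min at rt, then 0.6 nM 125I-hC5a for 1 h at rt. Cells washed eight times with PBS + 1 mM CaCl2 + 0.1% BSA on a harvester.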
Background: Loss of bound radioactivity is the signal in a displacement assay; it reports binding, not function.

The nature of experiment [4]: Inhibition of anaphylatoxin C5a-induced chemotaxis in human PMNC. In kind it is functional.
The subject of a further experiment is Blood. Description: Inhibition of anaphylatoxin C5a-induced PMNC shape changes in human whole blood treated 10 mins before anaphylatoxin C5a-induced challenge measured after 40 mins by FACS analysis. In kind it is functional, tissue-based. The essentials:
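Whole-blood assay. After stimulation, cells fixed with ice-cold 1% paraformaldehyde, then red cells lysed in ice-cold hypotonic buffer for 40 min on ice. Neutrophils gated by forward and side scatter on a flow cytometer. Shape change read as the rise in autofluorescence on the FL2-H channel.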
A general note: Flow cytometry measures light scatter and fluorescence of single cells or particles in a stream.

Experiment [5] addresses T1, C5a anaphylatoxin chemotactic receptor 1. Description: Antagonist activity at C5a receptor in human PMNC assessed as inhibition of anaphylatoxin C5a-induced intracellular calcium accumulation after 10 mins by FLIPR assay. Type of experiment: functional, cell-based. The essentials:
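Human neutrophils purified from whole blood on a Ficoll gradient, resuspended in Ca3 dye and plated at 50,000 cells/well in HBSS + 20 mM HEPES + 0.1% BSA. After 1 h at 37 °C, 5% CO2, compound added for 10 min, then 10 nM hC5a. Calcium response recorded on FLIPR.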

A further experiment concerns the target P2Y purinoceptor 2 (Homo sapiens, UniProt P41231). Description: Inhibition of human P2Y2 receptor expressed in CHO cells. Type of experiment: cell-based.
The target in experiment [6] is T2, C-X-C chemokine receptor type 3 (Homo sapiens, UniProt P49682).
T2 sequence (P49682 whole entry): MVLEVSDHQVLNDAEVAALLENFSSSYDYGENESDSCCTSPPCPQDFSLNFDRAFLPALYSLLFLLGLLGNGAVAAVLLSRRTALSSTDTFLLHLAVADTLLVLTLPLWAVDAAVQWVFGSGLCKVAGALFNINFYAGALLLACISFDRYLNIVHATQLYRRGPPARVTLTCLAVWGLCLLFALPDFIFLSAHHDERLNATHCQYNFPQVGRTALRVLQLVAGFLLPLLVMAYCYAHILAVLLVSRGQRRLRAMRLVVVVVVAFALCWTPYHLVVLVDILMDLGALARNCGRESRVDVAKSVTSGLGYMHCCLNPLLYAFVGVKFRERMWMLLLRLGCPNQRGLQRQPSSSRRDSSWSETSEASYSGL
Description: Inhibition of CXCR3 in human T cells. Type of experiment: cell-based, T-cell.

The target in experiment [7] is C-X-C chemokine receptor type 4 (Homo sapiens, UniProt P61073). Description: Inhibition of CXCR4 in human T cells. In kind it is cell-based, T-cell.
Sequence of C-X-C chemokine receptor type 4 (P61073 whole entry): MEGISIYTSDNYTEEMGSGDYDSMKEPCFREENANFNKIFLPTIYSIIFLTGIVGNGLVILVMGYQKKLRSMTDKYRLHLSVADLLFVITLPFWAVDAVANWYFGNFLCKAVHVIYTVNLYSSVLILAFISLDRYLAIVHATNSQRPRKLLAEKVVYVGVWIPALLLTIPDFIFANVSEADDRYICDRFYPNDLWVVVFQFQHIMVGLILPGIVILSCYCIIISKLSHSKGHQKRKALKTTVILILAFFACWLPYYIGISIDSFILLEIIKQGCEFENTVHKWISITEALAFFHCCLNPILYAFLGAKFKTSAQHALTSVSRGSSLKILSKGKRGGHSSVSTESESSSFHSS

As usually defined, the EC50 is the concentration needed to bring the measured effect to its halfway point. By IC50 is commonly meant the midpoint of a concentration-inhibition curve.

Sequence of P2Y purinoceptor 2 (P41231 whole entry): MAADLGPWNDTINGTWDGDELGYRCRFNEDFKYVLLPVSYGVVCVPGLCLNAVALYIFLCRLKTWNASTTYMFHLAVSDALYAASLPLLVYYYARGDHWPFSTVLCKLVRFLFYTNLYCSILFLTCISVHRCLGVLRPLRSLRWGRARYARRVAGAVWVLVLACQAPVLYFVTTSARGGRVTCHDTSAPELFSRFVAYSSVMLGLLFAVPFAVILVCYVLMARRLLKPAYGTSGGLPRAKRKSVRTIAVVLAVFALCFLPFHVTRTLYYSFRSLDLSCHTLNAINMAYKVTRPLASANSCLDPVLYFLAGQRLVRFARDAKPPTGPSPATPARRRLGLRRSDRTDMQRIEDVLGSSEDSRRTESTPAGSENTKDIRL

Take `CN(c1ccccc1N(C)S(=O)(=O)c1ccccc1)S(=O)(=O)c1ccccc1`: the 50% effective concentration (EC50) in experiment [1] is greater than 60 µM. Besides, the half-maximal inhibitory concentration (IC50) in experiment [2] and in experiment [3] was greater than 60 µM in each case.

As to `Cc1ccc(S(=O)(=O)N(C)c2ccccc2C(=O)c2ccsc2)cc1`, the IC50 was greater than 60 µM in [4]; greater than 60 µM in the experiment on Blood; 0.4 µM in experiment [5]; greater than 60 µM against P2Y purinoceptor 2; 0.6 µM in [2]; 1.7 µM in [3]. For the same molecule, the 50% inhibitory concentration (IC50) in experiment [6] and in experiment [7] was greater than 60 µM in each case. In [1], the EC50 is greater than 60 µM.

On to `Cc1ccc(S(=O)(=O)N(C)c2ccc(Br)cc2C(=O)c2ccccc2)cc1`, for which the EC50 in experiment [1] is greater than 60 µM. The IC50 in experiment [2] was greater than 60 µM; in [3], 14.6 µM.

With `CC(=O)c1ccccc1N(C)S(=O)(=O)c1ccc(C)cc1`, the EC50 in experiment [1] is greater than 60 µM. The 50% inhibitory concentration (IC50) in experiment [2] and in experiment [3] was greater than 60 µM in each case.

In the case of `C=CCN(c1ccccc1N(CC=C)S(=O)(=O)c1ccc(C)cc1)S(=O)(=O)c1ccc(C)cc1`, the 50% inhibitory concentration (IC50) in [4] was 2.5 µM; in experiment [5] it was 0.059 µM; on P2Y purinoceptor 2, greater than 60 µM; in experiment [2] it was 0.3 µM; in experiment [3] it was 0.3 µM; in [6], greater than 60 µM. In experiment [7], this molecule registered a concentration for half-maximal inhibition (IC50) greater than 60 µM. For the same molecule, the EC50 in [1] is greater than 60 µM.

Take `Cc1ccc(S(=O)(=O)N(C)c2ccccc2N(C)S(=O)(=O)c2ccc(C)cc2)cc1`: the half-maximal inhibitory concentration (IC50) in experiment [4] was 5.7 µM; with Blood it was 27 µM; in [5], 0.0067 µM; against P2Y purinoceptor 2, greater than 60 µM; in experiment [2] it was 0.2 µM; in experiment [3], 0.2 µM. Further, the IC50 in experiment [6] and in [7] was greater than 60 µM throughout. Also, in [1], the EC50 is greater than 60 µM.

For the molecule `Cc1ccc(S(=O)(=O)N2Cc3ccccc3CN(S(=O)(=O)c3ccc(C)cc3)c3ccccc32)cc1`, the EC50 in [1] was greater than 60 µM. In addition, the IC50 in experiment [2] and in [3] was greater than 60 µM each time.

Turning to `Cc1ccc(S(=O)(=O)N(C)c2ccc(Cl)cc2C(=O)c2ccccc2)cc1`, the concentration giving a half-maximal response (EC50) in [1] was greater than 60 µM. Besides, the IC50 in [2] was greater than 60 µM; in [3], 8.7 µM.

On to `Cc1ccc(S(=O)(=O)N(CCCN(c2ccccc2)S(=O)(=O)c2ccc(C)cc2)c2ccccc2)cc1`, for which the IC50 in experiment [5] and in experiment [2] was greater than 60 µM each time.

As for `Cc1ccc(S(=O)(=O)N2CCN(S(=O)(=O)c3ccc(C)cc3)CC2)cc1`, the IC50 in experiment [5] and in [2] was greater than 60 µM throughout.

Regarding `Cc1ccc(S(=O)(=O)N2CCN(S(=O)(=O)c3ccc(C)cc3)c3ccccc32)cc1`, the EC50 in experiment [1] is greater than 60 µM. Further, the concentration for half-maximal inhibition (IC50) in experiment [2] and in [3] was greater than 60 µM throughout.

Take `Cc1ccc(S(=O)(=O)N(C)c2ccccc2C(=O)N2CCc3ccccc32)cc1`: the concentration for a half-maximal effect (EC50) in experiment [1] was greater than 60 µM. For the same molecule, the IC50 in experiment [2] worked out at 38.3 µM; in experiment [3], 44.5 µM.
